Measured values reported in ChEMBL document CHEMBL4402600, “Discovery of a Dual Tubulin Polymerization and Cell Division Cycle 20 Homologue Inhibitor via Structural Modification on Apcin” (J Med Chem, 2020).
Active and inactive are the calls of the source. The calls are words filed in the database; no cut-off is given here.

What was measured:
[1] = biological target: T1, Cell division cycle protein 20 homolog (Homo sapiens, UniProt Q12834); experiment: Binding affinity to CDC20 (unknown origin) by SPR analysis
T1 sequence (Q12834 whole entry): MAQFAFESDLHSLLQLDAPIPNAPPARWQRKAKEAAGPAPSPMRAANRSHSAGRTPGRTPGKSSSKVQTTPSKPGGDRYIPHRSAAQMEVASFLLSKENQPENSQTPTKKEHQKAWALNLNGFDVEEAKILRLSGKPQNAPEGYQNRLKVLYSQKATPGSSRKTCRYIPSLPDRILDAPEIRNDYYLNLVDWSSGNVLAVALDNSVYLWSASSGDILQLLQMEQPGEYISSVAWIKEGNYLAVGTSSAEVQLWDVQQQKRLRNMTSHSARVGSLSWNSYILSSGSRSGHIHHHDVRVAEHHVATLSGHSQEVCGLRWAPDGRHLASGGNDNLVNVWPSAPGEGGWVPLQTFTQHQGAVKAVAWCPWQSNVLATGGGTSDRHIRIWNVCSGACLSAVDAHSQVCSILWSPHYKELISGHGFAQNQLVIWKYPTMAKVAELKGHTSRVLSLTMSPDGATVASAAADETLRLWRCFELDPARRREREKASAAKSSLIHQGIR
In short: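 Recombinant human Cdc20 (>95% pure) coupled by EDC/NHS to an acid-coupling chip; PBS pH 7.4 running buffer. Compounds injected as a gradient dilution series starting at 200 μM, 120-140 s association, 160 s dissociation. Steady-state values plotted against concentration; K_D from a one-to-one / single-site model.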

HepG2 [2] = experiment: Induction of apoptosis in human HepG2 cells assessed as increase in cleaved PARP level at 30 to 100 uM incubated for 48 hrs by Western blot analysis; type: functional, cell-based
In short: (§1)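 HepG2 cells treated 48 h. Lysates in RIPA buffer with protease/phosphatase inhibitors; 25 μg protein run on SDS-PAGE, transferred to PVDF, blocked in 5% milk/TBST, primary antibodies overnight at 4°C (caspase-3, cleaved caspase-3, cleaved PARP), HRP secondary 1 h at room temperature, ECL detection; densitometry quantified.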

HepG2 [3] = experiment: Induction of apoptosis in human HepG2 cells assessed as viable cells level at 100 uM incubated for 24 hrs by Annexin V-FITC/PI staining based flow cytometry (reference value: 89.38%); type: functional
HepG2 [4] = experiment: Induction of apoptosis in human HepG2 cells assessed as viable cells level at 300 uM incubated for 24 hrs by Annexin V-FITC/PI staining based flow cytometry (reference value: 89.38%); type: functional
HepG2 [5] = experiment: Cytotoxicity in human HepG2 cells assessed as reduction in cell viability incubated for 48 hrs by MTT assay; type: functional, cell-based; details: HepG2, 48 h
In short: (§2)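 Cells grown at 37°C, 5% CO₂ (HepG2, OVCAR-3, Caov-3 in DMEM + 10% FBS; A549, HeLa, A375, MCF-7 in RPMI 1640 + 10% FBS). Seeded at 4-5×10³/well in triplicate, adhered overnight, exposed to 0.03–300 μM (DMSO <0.1%) for 48 h. MTT added for 4 h, formazan dissolved in DMSO, absorbance read. IC50 from dose–response curves, mean ± SD of at least three independent experiments.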

MCF7 = experiment: Cytotoxicity in human MCF7 cells assessed as reduction in cell viability incubated for 48 hrs by MTT assay; type: functional, cell-based; details: MCF7, 48 h; in short: as §2
A-375 = experiment: Cytotoxicity in human A375 cells assessed as reduction in cell viability incubated for 48 hrs by MTT assay; type: functional, cell-based; details: A-375, 48 h; in short: as §2
Caov-3 cell line = experiment: Cytotoxicity in human Caov3 cells assessed as reduction in cell viability incubated for 48 hrs by MTT assay; type: functional, cell-based; details: Caov-3, 48 h; in short: as §2
HepG2 [6] = experiment: Induction of apoptosis in human HepG2 cells assessed as necrotic cells level at 300 uM incubated for 24 hrs by Annexin V-FITC/PI staining based flow cytometry (reference value: 1.48%); type: functional
HepG2 [7] = experiment: Induction of apoptosis in human HepG2 cells assessed as necrotic cells level at 100 uM incubated for 24 hrs by Annexin V-FITC/PI staining based flow cytometry (reference value: 1.48%); type: functional
HepG2 [8] = experiment: Induction of apoptosis in human HepG2 cells assessed as early apoptotic cells level at 300 uM incubated for 24 hrs by Annexin V-FITC/PI staining based flow cytometry (reference value: 4.02%); type: functional
[9] = biological target: T1, Cell division cycle protein 20 homolog; experiment: Inhibition of CDC20 in human HepG2 cells assessed as increase in Bim protein levels at 100 uM incubated for 48 hrs by Western blot Analysis; type: cell-based
In short: (§3)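 HepG2 lysates in RIPA buffer with protease/phosphatase inhibitors; 25 μg protein by SDS-PAGE/PVDF, blocked in 5% milk/TBST, primary antibodies overnight at 4°C (Cyclin A2, Cyclin B1, Bim, Aurora A, Skp2), HRP secondary 1 h at room temperature, ECL; bands quantified by densitometry.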

A549 = experiment: Cytotoxicity in human A549 cells assessed as reduction in cell viability incubated for 48 hrs by MTT assay; type: functional, cell-based; details: A549, 48 h; in short: as §2
HepG2 [10] = experiment: Induction of apoptosis in human HepG2 cells assessed as early apoptotic cells level at 100 uM incubated for 24 hrs by Annexin V-FITC/PI staining based flow cytometry (reference value: 4.02%); type: functional
HepG2 [11] = experiment: Induction of apoptosis in human HepG2 cells assessed as late apoptotic cells level at 300 uM incubated for 24 hrs by Annexin V-FITC/PI staining based flow cytometry (reference value: 5.12%); type: functional
OVCAR-3 = experiment: Cytotoxicity in human OVCAR3 cells assessed as reduction in cell viability incubated for 48 hrs by MTT assay; type: functional, cell-based; details: OVCAR-3, 48 h; in short: as §2
HepG2 [12] = experiment: Inhibition of mitotic exit in human HepG2 cells assessed as increase in nuclear phosphohistone H3 levels incubated for 48 hrs by immunofluorescence assay; type: functional, cell-based
In short: (§4)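 HepG2 seeded at 4×10³/well, overnight adhesion, treated 48 h. Fixed 15 min in 4% formaldehyde, permeabilized with Triton X-100, BSA-blocked, anti-phospho-histone H3 (Ser10) at 4°C overnight, fluorescent anti-rabbit secondary, DAPI counterstain. Fluorescence read relative to DMSO control; PHH3-positive cells counted in random fields as % of total. At least two experiments.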

HepG2 [13] = experiment: Induction of apoptosis in human HepG2 cells assessed as increase in cleaved caspase-3 level at 30 to 100 uM incubated for 48 hrs by Western blot analysis; type: functional, cell-based; in short: as §1
HepG2 [14] = experiment: Induction of apoptosis in human HepG2 cells assessed as late apoptotic cells level at 100 uM incubated for 24 hrs by Annexin V-FITC/PI staining based flow cytometry (reference value: 5.12%); type: functional
HeLa = experiment: Cytotoxicity in human HeLa cells assessed as reduction in cell viability incubated for 48 hrs by MTT assay; type: functional, cell-based; in short: as §2
HepG2 [15] = experiment: Inhibition of mitotic exit in human HepG2 cells assessed as increase in nuclear phosphohistone H3 levels at 10 to 100 uM incubated for 48 hrs by relative to control
HepG2 [16] = experiment: Induction of apoptosis in human HepG2 cells assessed as increase in cleaved caspase-3 level at 3 to 30 uM incubated for 48 hrs by Western blot analysis; type: functional, cell-based; in short: as §1
HepG2 [17] = experiment: Induction of apoptosis in human HepG2 cells assessed as increase in cleaved PARP level at 3 to 30 uM incubated for 48 hrs by Western blot analysis; type: functional, cell-based; in short: as §1
[18] = biological target: Fizzy-related protein homolog (Homo sapiens) (UniProt Q9UM11); experiment: Inhibition of CDH1 in human HepG2 cells assessed as effect on Skp2 protein expression at 30 uM incubated for 48 hrs by Western blot Analysis; type: cell-based; in short: as §3
Sequence of Fizzy-related protein homolog (Homo sapiens) (Q9UM11 whole entry): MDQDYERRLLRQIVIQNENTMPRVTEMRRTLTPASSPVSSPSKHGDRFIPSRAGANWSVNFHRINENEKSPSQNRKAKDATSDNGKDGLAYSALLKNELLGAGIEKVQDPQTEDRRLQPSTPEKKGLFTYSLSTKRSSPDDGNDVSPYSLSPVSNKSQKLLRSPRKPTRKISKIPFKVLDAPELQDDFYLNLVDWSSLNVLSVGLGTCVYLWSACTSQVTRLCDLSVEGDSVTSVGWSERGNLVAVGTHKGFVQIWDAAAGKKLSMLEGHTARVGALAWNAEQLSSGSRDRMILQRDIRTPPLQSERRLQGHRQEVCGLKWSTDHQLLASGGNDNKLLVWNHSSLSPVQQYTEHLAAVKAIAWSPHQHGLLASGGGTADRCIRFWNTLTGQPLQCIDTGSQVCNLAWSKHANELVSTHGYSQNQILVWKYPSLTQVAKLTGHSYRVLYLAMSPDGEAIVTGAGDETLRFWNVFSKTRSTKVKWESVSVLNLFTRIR

[19] = biological target: T1, Cell division cycle protein 20 homolog; experiment: Inhibition of CDC20 in human HepG2 cells assessed as increase in Bim protein levels at 30 uM incubated for 48 hrs by Western blot Analysis; type: cell-based; in short: as §3
[20] = biological target: T1, Cell division cycle protein 20 homolog; experiment: Inhibition of CDC20 in human HepG2 cells assessed as increase in stability of Bim protein at 30 uM measured after 2 to 8 hrs by Western blot Analysis; type: cell-based
In short: (§5)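 Time course in HepG2: cyclin B1, Aurora A, Bim and cleaved PARP examined by Western blot at 1, 2, 4, 8 and 12 h after adding 30 μM compound; lysis in RIPA with inhibitors, 25 μg protein per lane, ECL detection.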

[21] = biological target: T1, Cell division cycle protein 20 homolog; experiment: Inhibition of CDC20 in human HepG2 cells assessed as decrease in cyclin B degradation at 30 uM incubated for 48 hrs by Western blot Analysis; type: cell-based; in short: as §3
[22] = biological target: Fizzy-related protein homolog (Homo sapiens) (UniProt Q9UM11); experiment: Inhibition of CDH1 in human HepG2 cells assessed as effect on Aurora A protein expression at 30 uM incubated for 48 hrs by Western blot Analysis; type: cell-based; in short: as §3
HepG2 [23] = experiment: Inhibition of mitotic exit in human HepG2 cells assessed as increase in nuclear phosphohistone H3 levels at 30 uM incubated for 48 hrs by immunofluorescence assay relative to control; type: functional; set-up: scale not given: the % may be the effect or the level left; in short: as §4
[24] = biological target: T1, Cell division cycle protein 20 homolog; experiment: Inhibition of CDC20 in human HepG2 cells assessed as increase in stability of Bim protein at 30 uM measured after 1 to 12 hrs by Western blot Analysis
HepG2 [25] = experiment: Inhibition of mitotic exit in human HepG2 cells assessed as increase in nuclear phosphohistone H3 levels at 3 to 30 uM incubated for 48 hrs by Western blot analysis relative to control; type: functional, cell-based
[26] = biological target: T1, Cell division cycle protein 20 homolog; experiment: Inhibition of CDC20 in human HepG2 cells assessed as increase in Aurora A protein degradation at 30 uM measured after 1 to 12 hrs by Western blot analysis; type: cell-based; in short: as §5
[27] = biological target: T1, Cell division cycle protein 20 homolog; experiment: Inhibition of CDC20 in human HepG2 cells assessed as increase in stability of cyclin B1 protein at 30 uM measured after 2 to 8 hrs by Western blot Analysis; type: cell-based; in short: as §5

Kd [1] [µM] | Compound | Activity (HepG2 [3]) [%] | IC50 (HepG2 [5]) [µM] | IC50 (MCF7) [µM] | IC50 (A-375) [µM] | IC50 (Caov-3 cell line) [µM] | Activity (HepG2 [7]) [%] | IC50 (A549) [µM] | Activity (HepG2 [10]) [%] | IC50 (OVCAR-3) [µM] | Activity (HepG2 [12]) | Activity (HepG2 [14]) [%] | IC50 (HeLa) [µM] | other results
123 | Cc1ncc([N+](=O)[O-])n1CCOC(=O)NC(Nc1ncccn1)C(Cl)(Cl)Cl (configuration not stated) | 82.91 | > 300 | > 300 | 193 | > 300 | 2.39 | > 300 | 7.85 | > 300 | Dose-dependent effect | 6.85 | 221 | Activity (HepG2 [2]): Active; Activity (HepG2 [4]): 6.82%; Activity (HepG2 [6]): 0.73%; Activity (HepG2 [8]): 62.43%; inhibition [9]: Active; Activity (HepG2 [11]): 30.02%; Activity (HepG2 [13]): Active; fold change (FC) (HepG2 [15]): 2.2
49 | Cc1ncc([N+](=O)[O-])n1CCOC(=O)NC(Nc1c(Cl)nc(N)nc1Cl)C(Cl)(Cl)Cl (configuration not stated) | 64.34 | 25.6 | 160 | 34.2 | 110 | 1.08 | 56.5 | 25.27 |  | Dose-dependent effect | 9.31 | 63.2 | Activity (HepG2 [16]): Active; Activity (HepG2 [17]): Active; inhibition [18]: inactive; inhibition [19]: Active; inhibition [20]: Active; inhibition [21]: Active; inhibition [22]: inactive; Activity (HepG2 [23]): 6.9%; inhibition [24]: inactive; Activity (HepG2 [25]): Active; inhibition [26]: Active; inhibition [27]: Active
 | O=C(NC(n1ncc2c(O)ncnc21)C(Cl)(Cl)Cl)OCCc1ccccn1 (configuration not stated) |  | 271 | > 300 | > 300 | > 300 |  | > 300 |  | > 300 |  |  | > 300 | 
